Source: ChEMBL document CHEMBL1148398, “Design, synthesis, and biological evaluation of thio-containing compounds with serum HDL-cholesterol-elevating properties” (2004)

Experiments:
Cricetinae gen. sp. [1] = assay: Percent change in very low-density lipoprotein cholesterol following oral administration of compound in hypercholesterolemic hamsters at 100 mg/kg/day for 14 days; format: functional
In short: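 Male Syrian Golden hamsters pre-fed chow plus 0.25% cholesterol for 2 weeks and kept on it. Dosed 100 mg/kg/day by oral gavage in 2% Tween 80/saline for 14 days. Serum total cholesterol and glycerol-blanked triglycerides read enzymatically; lipoproteins separated by FPLC with cholesterol measured in each fraction. % change versus vehicle controls; six per group, p < 0.05.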

Cricetinae gen. sp. [2] = assay: Effect of compound on high-density lipoprotein cholesterol levels in 1st group of cholesterol-fed male hamsters at 3 mg/kg/day after 14 days of treatment; format: functional, organism-based
Rattus norvegicus [3] = assay: Effect of compound on gain in body weight in 4th group of normal chow-fed male rats after a dose of 10 mg/kg/day; format: functional
In short: (§1)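 Male Sprague–Dawley CD rats (60–80 g) on standard chow under a reversed 12 h light/dark cycle. Compound was suspended in 1.3% Tween 80/0.25% CMC and given as a single daily oral gavage dose for 4 days. Rats were fasted overnight and killed 24 h after the last dose. Serum ALT, AST, ALKP and LDH were read on a clinical analyzer. Weight gain was start versus end weight. Mean ± SEM, n = 6.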

Rattus norvegicus [4] = assay: Percent change in triglycerides in hypercholesterolemic rats at a dose of 100 mg/kg/day for 8 days; format: functional
Rattus norvegicus [5] = assay: Effect of compound on alanine aminotransferase (ALT) levels in 2nd group of normal chow-fed male rats after a dose of 2 mg/kg/day; format: functional, organism-based; in short: as §1
Rattus norvegicus [6] = assay: Effect of compound on alanine aminotransferase (ALT) levels in 5th group of normal chow-fed male rats after a dose of 20 mg/kg/day; format: functional, organism-based; in short: as §1
Rattus norvegicus [7] = assay: Effect of compound on aspartate aminotransferase (AST) levels in 3rd group of normal chow-fed male rats after a dose of 5 mg/kg/day; format: functional, organism-based; in short: as §1
Rattus norvegicus [8] = assay: Effect of compound on liver weight in 6th group of normal chow-fed male rats after a dose of 50 mg/kg/day; format: functional
In short: (§2)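 Male Sprague–Dawley CD rats, 60–80 g, on chow with a reverse 12 h light/dark cycle. Given one oral gavage dose daily for 4 days, suspended in 1.3% Tween 80/0.25% CMC. Fasted overnight and sacrificed 24 h after the last dose for blood and liver. Serum liver enzymes read on a clinical analyzer. Six per group, mean ± SEM.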

Rattus norvegicus [9] = assay: Effect of compound on relative liver weight in 1st group of normal chow-fed male rats after a dose of 1 mg/kg/day; format: functional
In short: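 Chow-fed male Sprague–Dawley CD rats, 60–80 g, dosed by oral gavage once daily for 4 days in 1.3% Tween 80/0.25% CMC. Fasted overnight and sacrificed 24 h after the last dose. Liver weight expressed as % of body weight at termination. Six per group, mean ± SEM.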

Rattus norvegicus [10] = assay: Effect of compound on low-density lipoprotein cholesterol levels in 4th group of normal chow-fed male rats after a dose of 10 mg/kg/day; format: functional, organism-based
In short: (§3)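 Male Sprague–Dawley CD rats, 60–80 g, on standard chow with reverse 12 h light/dark cycle. One oral gavage dose daily for 4 days, suspended in 1.3% Tween 80 and 0.25% CMC. Fasted overnight; sacrificed 24 h after the last dose. Serum TC on clinical analyzer, lipoproteins by FPLC with cholesterol per fraction, T4 on analyzer. Mean ± SEM, six rats per group.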

Rattus norvegicus [11] = assay: Effect of compound on serum apolipoprotein A1 concentration in chow-fed male rats at a dose of 5 mg/kg/day; format: functional, organism-based
In short: (§4)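 Separate dose-response study in male Sprague–Dawley CD rats, 60–80 g, on chow. Oral gavage once daily for 4 days in 1.3% Tween 80 / 0.25% CMC; fasted overnight, bled 24 h after last dose. Apo-A1 by ELISA with rabbit anti-rat primary, alkaline phosphatase-conjugated anti-rabbit IgG and p-nitrophenyl phosphate substrate. HDL-C by FPLC fractionation. Mean ± SEM, six per group.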

Rattus norvegicus [12] = assay: Effect of compound on serum apolipoprotein A1 concentration in chow-fed male rats at a dose of 50 mg/kg/day; format: functional, organism-based; in short: as §4
Rattus norvegicus [13] = assay: Effect of compound on serum high-density lipoprotein cholesterol concentration in chow-fed male rats at a dose of 0 mg/kg/day; format: functional, organism-based; in short: as §4
Rattus norvegicus [14] = assay: Effect of compound on serum high-density lipoprotein cholesterol concentration in chow-fed male rats at a dose of 10 mg/kg/day; format: functional, organism-based; in short: as §4
Rattus norvegicus [15] = assay: Effect of compound on thyroxine levels in 2nd group of normal chow-fed male rats after a dose of 2 mg/kg/day; format: functional, organism-based; in short: as §3
Rattus norvegicus [16] = assay: Effect of compound on total plasma cholesterol levels in 1st group of normal chow-fed male rats after a dose of 1 mg/kg/day; format: functional, organism-based; in short: as §3
Rattus norvegicus [17] = assay: Effect of compound on triglyceride levels in 7th group of normal chow-fed male rats after a dose of 100 mg/kg/day; format: functional, organism-based
In short: (§5)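 Male Sprague–Dawley CD rats (60–80 g) on Purina 5001 chow with a reverse 12 h light/dark cycle. Dosed once daily by oral gavage for 4 days, suspended in 1.3% Tween 80 / 0.25% CMC. Fasted overnight and bled 24 h after the last dose. Serum TC and glycerol-blanked TG measured enzymatically; VLDL-C by FPLC fractionation with cholesterol assay. n=6, mean ± SEM.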

Rattus norvegicus [18] = assay: Effect of compound on triglycerides level in 1st group of normal chow-fed male rats after a dose of 1 mg/kg/day; format: functional, organism-based; in short: as §5
Rattus norvegicus [19] = assay: Effect of compound on lactic dehydrogenase (LDH) levels in 1st group of normal chow-fed male rats after a dose of 1 mg/kg/day; format: functional, organism-based; in short: as §1
Rattus norvegicus [20] = assay: Effect of compound on very low-density lipoprotein cholesterol levels in 1st group of normal chow-fed male rats after a dose of 1 mg/kg/day; format: functional, organism-based; in short: as §5
Rattus norvegicus [21] = assay: Effect of compound on very low-density lipoprotein cholesterol levels in 5th group of normal chow-fed male rats after a dose of 20 mg/kg/day; format: functional, organism-based; in short: as §5
Rattus norvegicus [22] = assay: Effect of compound on liver weight in 3rd group of normal chow-fed male rats after a dose of 5 mg/kg/day; format: functional; in short: as §2
Cricetinae gen. sp. [23] = assay: Effect of compound on triglycerides level in 2nd group of cholesterol-fed male hamsters at 10 mg/kg/day after 14 days of treatment; conditions: Mesocricetus auratus
Cricetinae gen. sp. [24] = assay: Effect of compound on triglycerides level in 4th group of cholesterol-fed male hamsters at 100 mg/kg/day after 14 days of treatment; conditions: Mesocricetus auratus
Cricetinae gen. sp. [25] = assay: Effect of compound on lactic dehydrogenase (LDH) levels in 4th group of cholesterol-fed male hamsters at 100 mg/kg/day after 14 days of treatment; conditions: Mesocricetus auratus
Cricetinae gen. sp. [26] = assay: Effect of compound on alanine aminotransferase (ALT) levels in 1st group of cholesterol-fed male hamsters at 3 mg/kg/day after 14 days of treatment; conditions: Mesocricetus auratus
Cricetinae gen. sp. [27] = assay: Effect of compound on aspartate aminotransferase (AST) levels in 2nd group of cholesterol-fed male hamsters at 10 mg/kg/day after 14 days of treatment; conditions: Mesocricetus auratus
Cricetinae gen. sp. [28] = assay: Effect of compound on low-density lipoprotein cholesterol levels in 3rd group of cholesterol-fed male hamsters at 30 mg/kg/day after 14 days of treatment; conditions: Mesocricetus auratus

**Q.** Which results are given for `CCN1CC(=O)N(c2cc(Cl)ccc2C)C1=S`?
**A.** Change (Cricetinae gen. sp. [1]): -33.4%; Serum level (Cricetinae gen. sp. [2]): 136 mg/dL; Body weight (Rattus norvegicus [3]): 33.2 g; Change (Rattus norvegicus [4]): -19%; Level (Rattus norvegicus [5]): 59 U l-1; Level (Rattus norvegicus [6]): 78 U l-1; Level (Rattus norvegicus [7]): 216 U l-1; Liver weight (Rattus norvegicus [8]): 7.3 g; Relative liver weight (Rattus norvegicus [9]): 4.3%; Serum level (Rattus norvegicus [10]): 8.1 mg/dL; Serum level (Rattus norvegicus [11]): 72.9 mg/dL; Serum level (Rattus norvegicus [12]): 88.8 mg/dL; Serum level (Rattus norvegicus [13]): 51.9 mg/dL; Serum level (Rattus norvegicus [14]): 73.1 mg/dL; Serum level (Rattus norvegicus [15]): 4.33 µg/dL; Serum level (Rattus norvegicus [16]): 55 mg/dL; Serum level (Rattus norvegicus [17]): 12 mg/dL; Serum level (Rattus norvegicus [18]): 18 mg/dL; Level (Rattus norvegicus [19]): 724 U l-1; Serum level (Rattus norvegicus [20]): 4.3 mg/dL; Serum level (Rattus norvegicus [21]): 5.3 mg/dL; Liver weight (Rattus norvegicus [22]): 7.2 g; Serum level (Cricetinae gen. sp. [23]): 455 mg/dL; Serum level (Cricetinae gen. sp. [24]): 342 mg/dL; Level (Cricetinae gen. sp. [25]): 1390 U l-1; Level (Cricetinae gen. sp. [26]): 182 U l-1; Level (Cricetinae gen. sp. [27]): 345 U l-1; Serum level (Cricetinae gen. sp. [28]): 125 mg/dL
